According to ChEMBL document CHEMBL5053518, “1,5,6,7-Tetrahydro-4H-indazol-4-ones as human neutrophil elastase (HNE) inhibitors” (Bioorg Med Chem Lett, 2021):
Activity calls are given as the source filed them. No cut-off for these calls is given here.

Target: T1, Neutrophil elastase (Homo sapiens) (UniProt P08246)
T1 sequence (whole entry): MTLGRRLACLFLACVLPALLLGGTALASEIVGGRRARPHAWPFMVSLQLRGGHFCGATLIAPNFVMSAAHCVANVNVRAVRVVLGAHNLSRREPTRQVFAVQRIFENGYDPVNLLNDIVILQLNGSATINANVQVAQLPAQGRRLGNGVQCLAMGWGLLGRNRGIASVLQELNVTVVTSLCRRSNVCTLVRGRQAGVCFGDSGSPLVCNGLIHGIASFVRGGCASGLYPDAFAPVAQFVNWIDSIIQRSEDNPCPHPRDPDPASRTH
Test: Inhibition of human neutrophil elastase at 50 uM
Details: not given
Summary of the method: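 Human neutrophil elastase inhibition was tested up to a highest concentration of 50 μM. Active compounds were given as Ki values, reported as mean ± SD of three independent experiments.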

Compound	inhibition
Cc1cccc(C(=O)NC2CCCc3c2cnn3-c2ccccc2)c1 (stereo not given)	inactive
O=C1CCCc2nn(CC(=O)N3CCNCC3)cc21	inactive
O=C(C1CC1)N(C(=O)C1CC1)C1CCCc2c1cnn2-c1ccccc1 (stereo not given)	inactive
O=C1CCCc2c1cnn2Cc1cccc(C(F)(F)F)c1	inactive
CC(C)(C)OC(=O)N1CCN(C(=O)Cn2ncc3c2CCCC3=O)CC1	inactive
O=C1CCCc2nn(-c3cccc(C(F)(F)F)c3)cc21	inactive
O=C1c2cn(CC(=O)N3CCN(c4ccccc4)CC3)nc2CCC1Br (stereo not given)	inactive
CC(C)(C)OC(=O)n1cc2c(n1)CCC(Br)C2=O (stereo not given)	inactive
O=C1CCCc2nn(Cc3cccc(C(F)(F)F)c3)cc21	inactive
O=C(NC1CCCc2c1cnn2-c1ccccc1)C1CC1 (stereo not given)	inactive
O=C1CCCc2c1cnn2-c1cccc(C(F)(F)F)c1	inactive
O=C1CCCc2c1cnn2Cc1ccccc1	inactive
O=C1c2cnn(CC(=O)N3CCN(c4ccccc4)CC3)c2CCC1Br (stereo not given)	inactive
O=C1CCCc2nn(Cc3ccccc3)cc21	inactive
CC(C)(C)OC(=O)N1CCN(C(=O)Cn2cc3c(n2)CCCC3=O)CC1	inactive

System: not listed separately
Test: Stability in aqueous buffer assessed as half life
Assay type: physicochemical
Details: aqueous buffer

Compound	half-life
O=C(C1CC1)n1cc2c(n1)CCC(Br)(Br)C2=O	3.91 h
O=C1c2cnn(C(=O)C3CC3)c2CCC1Br (stereo not given)	0.645 h

Same assay, conditions: buffer

Compound	t1/2
Cc1cccc(C(=O)n2ncc3c2CCCC3=O)c1	1.64 h
O=C1c2cn(C(=O)C3CC3)nc2CCC1Br (stereo not given)	1.9123 h
O=C(C1CC1)n1ncc2c1CCC(Br)(Br)C2=O	0.952 h
